Experimental data taken from ChEMBL document CHEMBL3864174, “Scaffold-Hopping of Aurones: 2-Arylideneimidazo[1,2-a]pyridinones as Topoisomerase IIα-Inhibiting Anticancer Agents” (ACS Med Chem Lett, 2016).
Active and inactive are the calls of the source. No cut-off for these calls is given here.

Columns and labels:
[1] = biological target: DNA topoisomerase 2-alpha (Homo sapiens) (UniProt P11388); experiment: Poison activity at human Topo2alpha using pUC19 as substrate assessed as DNA cleavage-complex formation at 100 uM measured after 20 mins by ethidium bromide staining based SDS-agarose gel electrophoresis
[2] = biological target: Cyclin-dependent kinase 1 (Homo sapiens) (UniProt P06493); experiment: Inhibition of CDK1 phosphorylation at Thr-161 residue in human MCF7 cells at 75 nM after 48 hrs by Western blot analysis relative to control; assay type: cell-based
Outline: (§1)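 Western blot of MCF-7 lysates after treatment across a concentration series. Probes were CDK1, pCDK1 (Thr 161) and cleaved caspase 3 (17 kDa). Bands were quantified by densitometry as fold change versus untreated control, with at least three repeats.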

[3] = Downregulation of p53 expression in human MCF7 cells at 50 nM after 48 hrs by Western blot analysis relative to control; assay type: functional, cell-based
[4] = system: MCF7; experiment: Inhibition of topoisomerase in human MCF7 cell nuclear lysates assessed as reduction in relaxation of supercoiled plasmid DNA NFkB substrate at 10 to 75 nM after 30 mins by ethidium bromide-staining based agarose gel electrophoresis
Outline: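 Ex vivo topoisomerase assay using MCF-7 nuclear lysate with NFkB plasmid as substrate. Compound ranged from 10 nM to 75 nM, with lanes for plasmid alone and untreated lysate, and an etoposide lane at 45 µM.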

[5] = Downregulation of p21 expression in human MCF7 cells at 75 nM after 48 hrs by Western blot analysis relative to control; assay type: functional, cell-based
[6] = biological target: DNA topoisomerase 2-alpha (Homo sapiens) (UniProt P11388); experiment: Inhibition of human Topo2alpha-mediated kDNA decatenation at 100 uM after 30 mins by SDS-based agarose gel electrophoresis
[7] = Cell cycle arrest in human MCF7 cells assessed as accumulation at G2/M phase at 50 nM after 48 hrs by propidium iodide-staining based FACS analysis (reference value: 41 +/- 2.8 %); assay type: functional
[8] = Cytotoxicity against African green monkey Vero cells assessed as cells growth inhibition after 48 hrs by MTT assay; assay type: toxicity, cell-based, Chlorocebus sabaeus
Outline: (§2)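 MTT colorimetric assay. HEK-293T (kidney line) and VERO cells were tested, and the IC50 was taken as the concentration giving 50% growth inhibition.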

[9] = system: MCF7; experiment: Induction of apoptosis in human MCF7 cells assessed as chromatin condensation up to 75 nM after 48 hrs by DAPI-nuclear staining based fluorescent microscopic analysis relative to control; assay type: functional, cell-based
Outline: (§3)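 MCF-7 cells exposed to increasing compound concentrations for 48 h before DAPI was added. Nuclei were scored for chromatin condensation and fragmentation, counted as apoptotic nuclei versus untreated cells.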

[10] = system: MCF7; experiment: Induction of apoptosis in human MCF7 cells assessed as decrease in BCL-XL expression at 50 nM after 48 hrs by Western blot analysis relative to control; assay type: functional
[11] = (§4) Cytotoxicity against HEK293T cells assessed as cells growth inhibition after 48 hrs by MTT assay; assay type: functional, cell-based; details: Homo sapiens, HEK-293T; outline: as §2
[12] = system: HEK-293T; experiment: as §4; assay type: functional, cell-based; details: Homo sapiens; outline: as §2
[13] = biological target: Cyclin-dependent kinase 1 (Homo sapiens) (UniProt P06493); experiment: Inhibition of CDK1 phosphorylation at Thr-161 residue in human MCF7 cells at 50 nM after 48 hrs by Western blot analysis relative to control; assay type: cell-based; outline: as §1
[14] = Cytotoxicity against human MDA-MB-231 cells assessed as reduction in cell viability after 48 hrs by MTT assay; assay type: functional, cell-based; details: MDA-MB-231, 48 h
[15] = system: MCF7; experiment: Induction of apoptosis in human MCF7 cells assessed as increase in BAX expression at 50 nM after 48 hrs by Western blot analysis relative to control; assay type: functional
[16] = system: MCF7; experiment: Induction of apoptosis in human MCF7 cells assessed as increase in caspase-3 expression at 50 to 75 nM after 48 hrs by TRITC/DAPI-staining based fluorescent microscopic analysis; assay type: functional, cell-based
Outline: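 Caspase 3 immunocytochemistry in MCF-7 cells after increasing compound concentrations. Signal was expressed as densitometric fold change versus untreated control, with at least three repeats.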

[17] = Inhibition of tubulin polymerization in human MCF7 cells assessed as suppression of protein assembly after 15 mins by spectrophotometric analysis; assay type: cell-based
[18] = system: MCF7; experiment: Induction of apoptosis in human MCF7 cells assessed as increase in 17 kDa caspase-3 expression at 75 nM after 48 hrs by Western blot analysis relative to control; assay type: functional; outline: as §1
[19] = system: MCF7; experiment: Inhibition of alpha tubulin in human MCF7 cells assessed as distortion in tubulin assembly at 50 to 75 uM by FITC/propidium iodide-staining based assay; assay type: cell-based
Outline: (§5)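 MCF-7 cells were immunostained for α-tubulin with FITC and counterstained with propidium iodide for nuclei. Merged images were inspected for assembly distortion and abnormal mitotic spindles.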

[20] = Cytotoxicity against human MDA-MB-468 cells assessed as reduction in cell viability after 48 hrs by MTT assay; assay type: functional, cell-based; details: MDA-MB-468, 48 h
[21] = (§6) Cytotoxicity against HEK293T cells assessed as reduction in colony formation after 48 hrs by crystal violet-staining based assay; assay type: functional; details: Homo sapiens, HEK-293T, read-out: LC50 (the source's name)
[22] = system: HEK-293T; experiment: as §6; assay type: functional; details: Homo sapiens
[23] = system: MCF7; experiment: Inhibition of alpha tubulin in human MCF7 cells assessed as formation of abnormal mitotic spindle at 50 to 75 uM by FITC/propidium iodide-staining based assay; assay type: cell-based; outline: as §5
[24] = Downregulation of p21 expression in human MCF7 cells at 50 nM after 48 hrs by Western blot analysis relative to control; assay type: functional, cell-based
[25] = system: MCF7; experiment: Induction of apoptosis in human MCF7 cells assessed as nuclear fragmentation up to 75 nM after 48 hrs by DAPI-nuclear staining based fluorescent microscopic analysis relative to control; assay type: functional, cell-based; outline: as §3
[26] = Downregulation of CDK1 expression in human MCF7 cells at 75 nM after 48 hrs by Western blot analysis relative to control; assay type: functional, cell-based; outline: as §1
[27] = Downregulation of p53 expression in human MCF7 cells at 75 nM after 48 hrs by Western blot analysis relative to control; assay type: functional, cell-based
[28] = system: MCF7; experiment: Induction of apoptosis in human MCF7 cells assessed as 19 kDa caspase-3 expression level at 50 nM after 48 hrs by Western blot analysis relative to control; assay type: functional
[29] = system: MCF7; experiment: Induction of apoptosis in human MCF7 cells assessed as 19 kDa caspase-3 expression level at 75 nM after 48 hrs by Western blot analysis relative to control; assay type: functional
[30] = system: MCF7; experiment: Antiinvasive activity in human MCF7 cells assessed as reduction in number of invaded colonies at 25 to 75 nM after 48 hrs by crystal violet-staining based colony counting; assay type: functional, cell-based
Outline: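 Matrigel invasion assay in MCF-7 cells exposed to rising compound concentrations; read-out is the number of invaded colonies versus an untreated control.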

[31] = Binding affinity to DNA (unknown origin) assessed as occurrence of hypochromism after 1 hr by UV-Vis spectrophotometric analysis
Outline: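 UV absorption of DNA near 260 nm, recorded with and without increasing compound concentrations; hypochromism was taken as the binding read-out.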

[32] = Cell cycle arrest in human MCF7 cells assessed as accumulation at subG1 phase at 100 nM after 48 hrs by propidium iodide-staining based FACS analysis (reference value: 0.8 +/- 0.1 %); assay type: functional
[33] = system: MCF7; experiment: Induction of apoptosis in human MCF7 cells assessed as decrease in BCL-XL expression at 75 nM after 48 hrs by Western blot analysis relative to control; assay type: functional
[34] = system: MCF7; experiment: Cytotoxicity against human MCF7 cells assessed as reduction in colony formation after 48 hrs by crystal violet-staining based assay; assay type: functional, cell-based
[35] = system: MCF7; experiment: Induction of apoptosis in human MCF7 cells assessed as increase in BAX expression at 75 nM after 48 hrs by Western blot analysis relative to control; assay type: functional
[36] = Cytotoxicity against African green monkey Vero cells assessed as reduction in colony formation after 48 hrs by crystal violet-staining based assay; assay type: toxicity, cell-based; details: chlorocebus sabaeus
[37] = system: MCF7; experiment: Induction of apoptosis in human MCF7 cells assessed as increase in 17 kDa caspase-3 expression at 50 nM after 48 hrs by Western blot analysis relative to control; assay type: functional; outline: as §1
[38] = Downregulation of CDK1 expression in human MCF7 cells at 50 nM after 48 hrs by Western blot analysis relative to control; assay type: functional, cell-based; outline: as §1
[39] = system: MCF7; experiment: Cytotoxicity against human MCF7 cells assessed as cells growth inhibition after 48 hrs by MTT assay; assay type: functional, cell-based
[40] = system: MCF7; experiment: Induction of apoptosis in human MCF7 cells assessed as increase in apoptotic nuclei at 75 nM after 48 hrs by DAPI-nuclear staining based fluorescent microscopic analysis relative to control; assay type: functional; outline: as §3

Cyclin-dependent kinase 1 (Homo sapiens), sequence (P06493 whole entry, looked up): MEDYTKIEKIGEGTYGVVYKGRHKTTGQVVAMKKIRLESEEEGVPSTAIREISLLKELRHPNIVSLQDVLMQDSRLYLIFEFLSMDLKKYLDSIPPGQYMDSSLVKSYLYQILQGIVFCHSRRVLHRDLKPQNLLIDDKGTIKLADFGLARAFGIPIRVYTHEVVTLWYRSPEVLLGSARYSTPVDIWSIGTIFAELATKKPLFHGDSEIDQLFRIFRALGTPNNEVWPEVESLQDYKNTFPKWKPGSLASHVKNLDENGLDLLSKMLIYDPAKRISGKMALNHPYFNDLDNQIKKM
DNA topoisomerase 2-alpha (Homo sapiens), sequence (P11388 whole entry): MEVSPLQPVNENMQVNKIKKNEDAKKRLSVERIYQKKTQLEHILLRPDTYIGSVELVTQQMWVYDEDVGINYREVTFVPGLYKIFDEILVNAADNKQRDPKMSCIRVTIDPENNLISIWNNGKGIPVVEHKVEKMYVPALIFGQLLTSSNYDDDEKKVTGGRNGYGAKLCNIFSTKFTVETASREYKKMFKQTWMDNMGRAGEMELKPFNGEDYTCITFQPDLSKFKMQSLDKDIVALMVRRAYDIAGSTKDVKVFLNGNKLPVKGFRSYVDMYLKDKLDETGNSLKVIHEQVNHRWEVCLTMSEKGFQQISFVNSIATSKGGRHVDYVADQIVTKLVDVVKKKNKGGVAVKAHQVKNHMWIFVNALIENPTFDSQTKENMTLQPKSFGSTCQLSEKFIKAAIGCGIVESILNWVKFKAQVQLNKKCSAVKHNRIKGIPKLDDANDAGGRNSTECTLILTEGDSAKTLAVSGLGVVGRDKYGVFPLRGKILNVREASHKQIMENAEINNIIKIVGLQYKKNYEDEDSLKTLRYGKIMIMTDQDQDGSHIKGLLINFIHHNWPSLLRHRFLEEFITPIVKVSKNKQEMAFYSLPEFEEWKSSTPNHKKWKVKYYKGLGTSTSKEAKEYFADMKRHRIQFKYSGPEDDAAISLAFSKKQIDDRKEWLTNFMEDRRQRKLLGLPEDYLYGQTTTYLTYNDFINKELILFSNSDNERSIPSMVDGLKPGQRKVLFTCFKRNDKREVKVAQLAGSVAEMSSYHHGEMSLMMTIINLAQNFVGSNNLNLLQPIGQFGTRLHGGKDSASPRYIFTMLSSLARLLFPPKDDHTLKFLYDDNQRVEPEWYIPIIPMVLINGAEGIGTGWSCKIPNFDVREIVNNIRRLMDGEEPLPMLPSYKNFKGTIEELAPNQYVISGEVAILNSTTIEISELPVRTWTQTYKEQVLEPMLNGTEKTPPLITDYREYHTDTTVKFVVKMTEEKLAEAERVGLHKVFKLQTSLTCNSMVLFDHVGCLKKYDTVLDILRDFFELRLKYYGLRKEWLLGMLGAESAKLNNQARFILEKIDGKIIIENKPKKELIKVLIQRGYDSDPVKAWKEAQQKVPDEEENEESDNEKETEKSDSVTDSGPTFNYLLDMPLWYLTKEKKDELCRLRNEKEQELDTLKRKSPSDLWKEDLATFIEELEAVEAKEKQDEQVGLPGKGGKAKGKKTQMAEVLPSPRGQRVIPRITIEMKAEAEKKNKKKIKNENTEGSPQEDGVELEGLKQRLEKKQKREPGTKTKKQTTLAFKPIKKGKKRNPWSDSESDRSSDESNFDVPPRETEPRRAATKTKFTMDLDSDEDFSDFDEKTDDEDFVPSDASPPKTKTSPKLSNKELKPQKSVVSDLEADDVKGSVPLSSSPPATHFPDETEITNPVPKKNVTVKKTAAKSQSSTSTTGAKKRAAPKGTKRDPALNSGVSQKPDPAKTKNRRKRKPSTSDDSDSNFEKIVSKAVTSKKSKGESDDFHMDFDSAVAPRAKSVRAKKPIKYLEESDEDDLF

## COc1ccc(/C=C2\N=C3C=CC=CN3C2=O)cc1
[1]
  Activity: Active
[2]
  fold change (FC): 2
[3]
  fold change (FC): 1.4
[4]
  inhibition: Active
[5]
  fold change (FC): 2.5
[6]
  inhibition: Active
[7]
  Activity: 80.1%
[8]; African green monkey (Chlorocebus sabaeus), Vero cells
  IC50 at 48 h: 1500 nM
[8]; chlorocebus sabaeus, vero, 48 h
  growth inhibition (GI): Dose-dependent effect
[9]
  Activity: Active
[10]
  fold change (FC): 0.9
[11]
  IC50: 60 nM
[12]
  growth inhibition (GI): Dose-dependent effect
[13]
  fold change (FC): 1.2
[14]
  IC50: 64 nM
[15]
  fold change (FC): 1.2
[16]
  Activity: Dose-dependent effect
[17]
  IC50: 54 nM
[18]
  fold change (FC): 2
[19]
  inhibition: Active
[20]
  IC50: 60 nM
[21]
  CC50: 60 nM
[22]
  Activity: Dose-dependent effect
[23]
  inhibition: Active
[24]
  fold change (FC): 1.4
[25]
  Activity: Active
[26]
  fold change (FC): 0.2
[27]
  fold change (FC): 2.5
[28]
  fold change (FC): 1.4
[29]
  fold change (FC): 1.6
[30]
  Activity: Active
[31]
  Kb: 2e+06 M⁻¹
[32]
  Activity: 20.2%
[33]
  fold change (FC): 0.2
[34]
  Activity: Dose-dependent effect
[35]
  fold change (FC): 2
[36]; Vero cells, read-out: LC50
  CC50 at 48 h: 1500 nM
[36]; vero, 48 h
  Activity: Dose-dependent effect
[37]
  fold change (FC): 1.6
[38]
  fold change (FC): 0.9
[39]
  growth inhibition (GI): Dose-dependent effect
[40]
  fold change (FC): >6
